The subject of series [1] is E. coli ΔsbmA cells (JW0368) expressing SbmA mutants. Type of series: cell-based, Escherichia coli. The following applies: for antibiotic sensitivity of cells carrying SbmA Tyr116 mutation: Tyr116 (potential periplasmic gate) mutant.
The target of the next series is T1, BacA (Rhizobium meliloti, UniProt Q08120).
T1 sequence (Q08120 1-420): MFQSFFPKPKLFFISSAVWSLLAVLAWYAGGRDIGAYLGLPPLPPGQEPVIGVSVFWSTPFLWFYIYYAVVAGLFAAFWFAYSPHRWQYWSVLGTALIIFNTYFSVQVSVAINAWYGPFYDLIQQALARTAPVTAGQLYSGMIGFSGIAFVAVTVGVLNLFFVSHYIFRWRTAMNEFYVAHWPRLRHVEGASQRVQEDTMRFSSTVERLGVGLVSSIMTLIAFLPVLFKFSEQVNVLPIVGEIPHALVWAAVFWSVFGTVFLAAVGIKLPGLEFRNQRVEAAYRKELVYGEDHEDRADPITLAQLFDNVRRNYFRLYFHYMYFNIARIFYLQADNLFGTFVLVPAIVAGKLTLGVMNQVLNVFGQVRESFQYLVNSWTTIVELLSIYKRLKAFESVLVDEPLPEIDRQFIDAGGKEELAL
Briefly: Microscale thermophoresis. Type of series: binding, Sinorhizobium meliloti. The following applies: BacA-ND complex; MST. The method in brief: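 Purified protein mixed into DDM-solubilized lipid (7.5 mM lipid, 33 mM DDM) for 30 min at 28°C. Alexa Fluor 647–labeled MSP1E3D1 (S22C/A121C) added, then Amberlite XAD-2 overnight at 28°C, and nanodiscs purified by SEC. Labeled nanodiscs (20 nM) incubated 15 min in the dark with test compound in 20 mM K-Hepes pH 8, 150 mM KCl, 0.005% Tween 20 (DMSO 1.25% final). Kd from a 1:1 fit of the MST signal, three independent measurements.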
Background: In MST a laser heats a spot of the sample, and binding alters the fluorescence response.

For series [2], the target named is Escherichia coli inner membrane transporter SbmA (E. coli) (UniProt P0AFY6). Briefly: MST.
Series [3] concerns the molecule itself. Nature of the series: cryo-EM structure.
Series [4] deals with the molecule itself. Briefly: cryo-EM structure. The source holds these as a separate data set.

The source of these data is article PMC8442886 (Science Advances, 2021).

Starred links: 1 amine or outer side, 2 acyl side, 3 side chain; linkers in the order of their positions; H or OH if unused. Positions of bridges follow the written chain, without caps; N, C: chain ends. Non-standard residues stand in square brackets, D forms with d. Residues, ends and D or L forms follow the SMILES beside them. No end group written: not given here. *: point of attachment. X1 = NC(=O)CC[C@@H]1NC(=O)[C@H](CO)N=C1N[C@@H](CO)C(=O)*; X2 = NC(=O)C[C@H](N[*:1])c1nc(C(=O)[*:2])cs1; X4 = NC(=O)C[C@H](N[*:1])c1nc(C(=O)[*:2])co1; X3 = O=C(c1csc([C@H](CO)N[*:1])n1)[*:2]

Consider `CC(C)C[C@H](NC(=O)CNC(=O)CNC(=O)[C@@H](NC(=O)c1csc([C@H](CC(N)=O)NC(=O)[C@H](C)NC(=O)[C@H](CO)NC(=O)c2coc([C@H](CC(N)=O)NC(=O)[C@H](CO)NC(=O)c3csc([C@H](CO)NC(=O)[C@H](C)NC(=O)c4csc([C@H](CC(N)=O)NC(=O)CNC(=O)[C@@H]5CCCN5C(=O)[C@H](CO)NC5=N[C@@H](CO)C(=O)N[C@H]5CCC(N)=O)n4)n3)n2)n1)[C@@H](C)O)C(=O)O` [KLB, klebsazolicin] (X1-PG[X2]A[X3]S[X4]SA[X2]TGGL-OH; C-terminus assumed), for which, in series [1], the “antibiotic sensitivity of cells carrying SbmA Tyr116 mutation” value is given as “resistant”.
By Kd is commonly meant the concentration at which binding is half-saturated. Low readings indicate tighter binding, high ones weaker binding. As for bleomycin, the “antibiotic sensitivity of cells carrying SbmA Tyr116 mutation” value in series [1] was “slightly increased sensitivity”. Further, the “antibiotic sensitivity of cells carrying SbmA Tyr368Ala mutant” value in series [1] (Tyr368Ala (first internal gate) mutant) is reported as “additionally sensitized”. Besides, on BacA, binding was put at a Kd of 19 ± 11 nM.
In turn, klebsazolicin (peptide) returned a Kd in series [2] of 849 nM.
Turning to “microcin J25 (GGAGHVPEYFVGIGTPISFYG; lactam N-8; ends not checked; UniProt Q9X2V7 38-58, looked up) [MccJ25]”, in series [1], the “antibiotic sensitivity of cells carrying SbmA Tyr116 mutation” value is reported as “resistant”.

B1: Escherichia coli inner membrane transporter SbmA (natural protein, E. coli)
chain: MFKSFFPKPGTFFLSAFVWALIAVIFWQAGGGDWVARITGASGQIPISAARFWSLDFLIFYAYYIVCVGLFALFWFIYSPHRWQYWSILGTALIIFVTWFLVEVGVAVNAWYAPFYDLIQTALSSPHKVTIEQFYREVGVFLGIALIAVVISVLNNFFVSHYVFRWRTAMNEYYMANWQQLRHIEGAAQRVQEDTMRFASTLENMGVSFINAIMTLIAFLPVLVTLSAHVPELPIIGHIPYGLVIAAIVWSLMGTGLLAVVGIKLPGLEFKNQRVEAAYRKELVYGEDDATRATPPTVRELFSAVRKNYFRLYFHYMYFNIARILYLQVDNVFGLFLLFPSIVAGTITLGLMTQITNVFGQVRGAFQYLINSWTTLVELMSIYKRLRSFEHELDGDKIQEVTHTLS
In general, stoichiometry N refers to the number of molecules, sites or subunits per partner or assembly. Take B1: in the series “cryo-EM structure [3]”, the “stoichiometry N” value is 2.

B2: BacA from Sinorhizobium meliloti (natural protein, S. meliloti, UniProt Q08120 1-420, looked up)
chain: MFQSFFPKPKLFFISSAVWSLLAVLAWYAGGRDIGAYLGLPPLPPGQEPVIGVSVFWSTPFLWFYIYYAVVAGLFAAFWFAYSPHRWQYWSVLGTALIIFNTYFSVQVSVAINAWYGPFYDLIQQALARTAPVTAGQLYSGMIGFSGIAFVAVTVGVLNLFFVSHYIFRWRTAMNEFYVAHWPRLRHVEGASQRVQEDTMRFSSTVERLGVGLVSSIMTLIAFLPVLFKFSEQVNVLPIVGEIPHALVWAAVFWSVFGTVFLAAVGIKLPGLEFRNQRVEAAYRKELVYGEDHEDRADPITLAQLFDNVRRNYFRLYFHYMYFNIARIFYLQADNLFGTFVLVPAIVAGKLTLGVMNQVLNVFGQVRESFQYLVNSWTTIVELLSIYKRLKAFESVLVDEPLPEIDRQFIDAGGKEELAL
As for B2, in the series “cryo-EM structure [4]”, the binding result is given as “binds”.
